PREPL inh: human PREPL enzyme inhibition | Q4J6C6 | recombinant PREPL, fluorescence polarization activity-based probe | inhibition, % at 5.96 µM | 0.68% of 320,000 active | AID 2751; in the data active means inhibition above about 43%;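 further: 0% = enzyme with DMSO and 100% = wells lacking enzyme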
LYPLA1 counter: LYPLA1 (human) inhibition in PME1 counter-screen; 0.16% of 320,000 active; inhibition, % at 5.9 µM; recombinant LYPLA1, FP-Rh probe fluorescence polarization; O75608;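 active means inhibition above the mean of all tested compounds plus 3 SD, set per campaign, cut at about 14% in these data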;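 further: inhibitors block serine hydrolase probe labeling of LYPLA1 so polarization falls; 0% = enzyme with DMSO and 100% = wells lacking LYPLA1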
procasp3 activ: procaspase-3 (human) activation; 0.11% of 330,000 active; recombinant procaspase-3 D3A, Ac-DEVD-pNA absorbance 405 nm; P42574; activation, % at 8.5 µM;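 active means activation above the mean of all tested compounds plus 3 SD, cut at about 21% in these data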;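 further: 0% = DMSO alone and 100% = DMSO wells spiked with extra 5 µM PC-3 D3A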
Target sequence (P42574 whole entry D9A/D28A/D175A): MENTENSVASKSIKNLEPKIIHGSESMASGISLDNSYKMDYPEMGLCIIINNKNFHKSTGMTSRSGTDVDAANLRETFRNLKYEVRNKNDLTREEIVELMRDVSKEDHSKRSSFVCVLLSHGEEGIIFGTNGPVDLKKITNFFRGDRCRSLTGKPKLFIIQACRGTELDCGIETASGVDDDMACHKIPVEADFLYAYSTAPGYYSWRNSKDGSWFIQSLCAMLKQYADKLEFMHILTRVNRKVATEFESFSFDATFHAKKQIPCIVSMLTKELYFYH
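material = Procaspase-3 D3A mutant | probe or stimulus = Ac-DEVD-pNA | compound = single dose, 8.5 µM nominal compound, 0.8% DMSO | timing = 1 h preincubation, 2 h reaction | measured by = 405 nm absorbance of p-nitroaniline, reads at 0 and 120 min | benchmarks = DMSO-only low control, 5 µM PC-3 D3A high control | repeats = singlicate, each compound tested once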
procasp7 counter: counter-screen: procaspase-7 (human) activation; recombinant procaspase-7, Ac-DEVD-pNA absorbance 405 nm; D23A/D198A/D206A triple mutant, cannot self-cleave; scale: DMSO 0, 5 µM enzyme 100; activation, % at 8.5 µM; 0.093% of 330,000 active; AID 463210;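 active means percent activation above the screen-wide mean plus 3 SD, cut at about 25% in these data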
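Assay system – Uncleavable procaspase-7 mutant enzyme · Quantity – 2 µM procaspase-7 mutant as dispensed · Times – 1 h preincubation, 2 h reaction · Dosing – single nominal 8.5 µM compound dose, 0.8% DMSO final · Buffer or medium – Zinc-free 50 mM HEPES buffer, pH 7.4, with NaCl and Triton X-100 · Detection – Epi-absorbance of released pNA at 405 nm, two timepoints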
LYPLA2 counter: counter-screen for PME1 inhibitors: inhibitors of human LYPLA2; 0.38% of 320,000 active; inhibition, % at 5.9 µM; recombinant LYPLA2, FP-Rh probe fluorescence polarization;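 active means inhibition above the screen-wide mean plus 3 SD, limit set per campaign, cut at about 26% in these data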;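 further: 0% = LYPLA2 with DMSO and 100% = wells lacking LYPLA2 enzyme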
Target sequence (O95372 whole entry, looked up): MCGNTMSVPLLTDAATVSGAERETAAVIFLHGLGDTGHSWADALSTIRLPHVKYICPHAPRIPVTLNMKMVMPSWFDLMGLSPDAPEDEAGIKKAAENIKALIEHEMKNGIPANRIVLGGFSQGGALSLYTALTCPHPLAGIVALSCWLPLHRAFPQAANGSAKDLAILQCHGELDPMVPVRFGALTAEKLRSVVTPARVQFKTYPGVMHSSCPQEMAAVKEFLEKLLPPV
LYPLA2 conf: counter-screen for PME1 inhibitors: confirmation of human LYPLA2 inhibitors; recombinant LYPLA2, FP-Rh probe fluorescence polarization; shares compounds with LYPLA2 counter; 72% of 1,100 active; inhibition, % at 5.9 µM;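 active means mean inhibition across replicates above the hit cutoff set in the primary screen, cut at about 26% in these data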;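 further: blocked labeling of the enzyme by serine hydrolase FP-Rh probe lowers polarization; 0% = enzyme with DMSO and 100% = wells lacking LYPLA2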
LYPLA2 gel ABPP: blocks human acyl-protein thioesterase 2 in gel ABPP | rhLYPLA2 in mouse brain proteome, gel ABPP FP-Rh | 30% of 150 active | inhibition, % at 20 µM | shares compounds with LYPLA2 counter;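 active means inhibition of LYPLA2 enzyme probe labeling above about 50%, limit read from the data; inactive means inhibition below that limit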;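 further: loss of FP-Rh probe labeling of the LYPLA2 gel band measured as band density; 0% = DMSO only control band and 100% = blank gel background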
The depositor's hits bear a star; · = no result given. Only some compounds are listed: those with a hit (about 1% of all), similar ones and a draw of the others.

SMILES	PREPL inh	LYPLA1 counter	procasp3 activ	procasp7 counter	LYPLA2 counter	LYPLA2 conf	others
Cc1ncc([N+](=O)[O-])n1CC(=O)Nc1ccc2c(c1)OCO2	14	-2	1	7	26*	25
COc1ccc(CNC(=O)[C@@H]2CCCN2C(=O)[C@@H]2Cc3ccccc3CN2C(=O)OC(C)(C)C)cc1	6	2	12	5	1	·
CCCN(CCC)C(=O)c1ccc2c(c1)S(=O)(=O)c1ccccc1C2=O	6	5	-9	-14	31*	20
COc1ccc(Oc2ccc(N/C=C3\CCCC3=O)cc2)cc1	6	7	-7	-6	39*	37*
O=c1nc(/C=C/c2ccc(-c3ccc(F)cc3)o2)cc(C(F)(F)F)[nH]1	4	-2	-28	-22	-12	·
CCOC(=O)CNc1nc(Cl)nc(NC(C)(C)C)n1	4	2	0	-4	-4	·
CC(C)C(=O)Nc1nc(-c2ccc3c(c2)CCN3C(=O)C2CC2)cs1	0	0	5	-3	-4	·
Cc1ccc(OCCOC(=O)c2cc(S(=O)(=O)N3CCCCC3)ccc2N2CCOCC2)cc1	17	-1	0	0	29*	31*
O=[N+]([O-])c1ccc(Oc2cccc(Br)c2)c2ccncc12	36	11	3	-4	81*	79*	LYPLA2 gel ABPP=57*
CCOC(=O)c1ccc(NC(=O)CSc2nc(C)nc3c2c(=O)n(C)c(=O)n3C)cc1	-11	0	-1	1	2	·
O=C(Nc1ccc2c(c1)OCO2)C1CCN(c2ccc(S(=O)(=O)N3CCOCC3)cc2)CC1	9	0	10	6	0	·
Cc1cc(C)c(NC(=O)Cn2nnc(C(=O)NCc3ccco3)c2N)c(C)c1	-3	1	5	8	3	·
COc1ccc(N2CC(C(=O)N/N=C/c3ccc(C)cc3)CC2=O)cc1 (stereo not given)	10	-3	14	1	4	·
O=C(Nc1ccc2nc3n(c(=O)c2c1)CCCC3)c1ccccc1[N+](=O)[O-]	10	-4	-1	2	8	·
O=C1CC(c2ccc(Cl)cc2)CC(O)=C1C=NCCN1CCNCC1 (stereo not given)	28	0	8	-1	-3	·
Cc1cc(NC(=O)COC(=O)c2c(C)noc2C)ccc1Br	13	2	2	4	49*	53*
Cc1cccc(N2CCN(C(=O)Cc3ccc(-n4c(=O)[nH]c5ccsc5c4=O)cc3)CC2)c1C	-10	0	-4	8	67*	68*	LYPLA2 gel ABPP=56*
COc1ccc(OC)c(C(C(=O)NC2CCCCC2)N(C(=O)c2snc(C(N)=O)c2N)c2ccccc2OC)c1 (stereo not given)	11	1	0	-4	-1	·
O=C(c1ccco1)N1CCN(C(=S)Nc2ccc(F)c(Cl)c2)CC1	-6	2	-9	-2	66*	68*	LYPLA2 gel ABPP=47
CCCCCCC[N+](CC)(CC)CCCCc1ccc(Cl)cc1	26	2	-3	0	35*	30*
CCCCCCC1CC(CC(=O)Nc2ccc([N+](=O)[O-])cc2)C(=O)O1 (stereo not given)	-12	1	5	7	34*	28*
COc1cccc(N=Nc2c(N)[nH][nH]c2=O)c1	3	-5	1	5	-3	·
COc1ccc(N2CCN(C(=O)c3ccc(N(C)S(=O)(=O)c4ccc(C)cc4)cc3)CC2)cc1	18	6	-5	3	50*	55*	LYPLA2 gel ABPP=3
O=C(O)c1ccc(N=Cc2nc(-c3ccco3)oc2O)cc1	5	1	-8	-3	31*	37*
COc1ccc(S(=O)(=O)N2CCC(CN3C(=O)c4cccc5cccc(c45)C3=O)CC2)cc1	6	-2	6	9	5	·
SMILES	PREPL inh	LYPLA1 counter	procasp3 activ	procasp7 counter	LYPLA2 counter	LYPLA2 conf	others
CCN(CC)CCCNC(=O)c1sc2ncn(CC(=O)Nc3ccc(C)c(Cl)c3)c(=O)c2c1C	15	-3	5	9	38*	40*
C[C@H]1COC(=O)[C@@H](Cc2ccc(F)cc2)CC/C=C/C[C@@H](CC(=O)N(CCO)Cc2ccccc2)C(=O)N1	33	·	1	10	·	·
O=C(CCC(=O)N1CCN(c2ccc(Cl)c(Cl)c2)CC1)c1ccccc1	-31	13	7	-15	37*	31*
COCCn1c(Cc2ccccc2)nnc1SCC(=O)N1CCCCC1C (stereo not given)	-1	4	6	0	-2	·
O=C(c1cccc(Oc2ccc([N+](=O)[O-])cc2Cl)c1)N1CCOCC1	15	0	0	13	12	·
COc1ccc(N2CCN(C(=O)CCN3C(=O)c4ccccc4S3(=O)=O)CC2)cc1	18	-1	-6	-15	34*	34*
CN(C)C(=O)N1CCC(C(=O)N2CCCC(C(=O)c3ccc(C(C)(C)C)cc3)C2)CC1 (stereo not given)	10	4	11	5	34*	34*
COc1ccc(CNCCc2ccc(Cl)cc2)cc1OCc1ccccc1	-59	0	-3	-3	4	·
COc1cc(C(=O)N2CCN(C(=O)c3ccccc3)CC2)cc(OC)c1OC	-2	0	0	-5	-5	·
O=C(Nc1ccccc1C(=O)O)c1cc(S(=O)(=O)N2CCCCCC2)ccc1Cl	0	-4	-1	2	35*	6
O=C(OCC(=O)N1CCN(C(=O)COC(=O)c2ccc(O)cc2O)CC1)c1ccc(O)cc1O	-2	4	3	-4	28*	27*
Cc1cc(C)c(C(=O)N2CCCC(N3CCN(c4cccc(C(F)(F)F)c4)CC3)C2)o1 (stereo not given)	19	10	1	7	52*	50*	LYPLA2 gel ABPP=31
COc1cccc(C2CC(c3ccccc3)Nc3nc(N)nn32)c1 (stereo not given)	40	1	4	11	0	·
CCCOc1ccc(C(=O)NNC(=S)NC(=O)c2ccccc2)cc1	6	2	-8	-17	7	·
COc1cccc(OCC(O)CN2CCOCC2)c1 (stereo not given)	5	-2	-11	5	-4	·
O=C(Nc1ccc(N2CCN(C(=O)c3ccco3)CC2)cc1)c1cc(Br)ccc1Cl	11	7	2	-1	44*	49*
COc1ccc(/C=C2/CCc3ccccc3C2=O)cc1OC	25	-2	3	3	9	·
CCc1nnc(NS(=O)(=O)c2ccc(NC(=S)NC(=O)/C=C/c3ccc(F)cc3)cc2)s1	-15	-5	-4	1	6	·

High-throughput results from PubChem BioAssay.
